Like-named read-outs stand apart in the source and are kept apart here.
How the values were obtained:
[1] = tested on: lipopolysaccharide-induced mouse BV-2 microglial cells; settings: lipopolysaccharide-induced BV-2 cells, concentration-dependent; cited from earlier work
[2] = assay type: in vivo, C57Bl/6J mice; settings: mice, i.p. 40 mM, 2.5 μL/g BW, 15 min; cerebellum, cortex, striatum, hippocampus
Procedure, shortened: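 Male C57Bl/6J mice, 8 weeks old, n = 3, given 40 mM test compound i.p. Brains were saline-perfused, dissected into regions, flash-frozen and stored at −80 °C. Tissue was homogenized in 3 vol water, then centrifuged 20 min at 4 °C. Supernatant (50 μL) was spiked with L-lysine-d8 internal standard and cleaned by phospholipid-removal SPE. Read-out: C18 UPLC–ESI–MS/MS (MRM), expressed as pmol/mg tissue, mean ± SE.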

[3] = Stability of the FruArg stock solution; assay type: physicochemical; settings: 200 mM hydroacetate salt in double-distilled water, at 4 °C
[4] = tested on: mouse BV-2 microglial cells; settings: cited from earlier work
[5] = assay type: in vivo, C57Bl/6J mice; settings: for FruArg concentration in plasma: mice, i.p. 2.5 μL/g BW of 40 mM FruArg
Procedure, shortened: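 In male C57Bl/6J mice (8 weeks; i.p. 40 mM; n = 3 per time), terminal heparinized blood was taken by cardiac puncture at 15, 30, 60 and 180 min. Plasma was stored at −80 °C. Samples (25 μL plasma plus L-lysine-d8 internal standard) went through phospholipid-removal SPE, then C18 UPLC–MS/MS MRM. Quantitation used a plasma-matrix calibration with 1/x2 weighting. PK parameters came from a fit of the concentration–time curve.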

[6] = at 10 min, 25 mg/kg; ref 39 (Gooyit et al.); cited from earlier work
[7] = mice plasma, i.p. 40 mM, 2.5 μL/g BW

For `N=C(N)NCCC[C@H](NCC(=O)[C@@H](O)[C@H](O)[C@H](O)CO)C(=O)O` [FruArg, N-α-(1-deoxy-D-fructos-1-yl)-L-arginine], the “nitric oxide (NO) production” value [1] is listed as “suppressing nitric oxide (NO) production”, the “FruArg concentration in brain tissue, all four subregions” value [2] is listed as 4–7 pmol/mg tissue and the “stability of stock solution” value [3] is listed as “at least 6 months”. The cell viability [4] was “without affecting the cell viability”, the “clearance (Cl)” value [5, 7] was 1.8 × 10^–4 L·min and the “elimination rate (k)” value [5, 7] was 6.91 × 10^–2 min^–1. The “half-life (t1/2)” value [5, 7] was 10.03 min, the “volume distribution (VD)” value [5, 7] was 2.63 × 10^–3 L and the “AUC0→∞” value ([5]; mice plasma, i.p. 40 mM, 2.5 μL/g BW, extrapolated to infinity) was 4930 µM·min. The “clearance (Cl)” value ([5]; mice plasma, i.p. 40 mM, 2.5 μL/g BW, unit as in Table 2) was 1.8 × 10^–4 L·min^–1, the “FruArg concentration in plasma” value ([5]; 15 min, average n = 3 ± SE) was 111 ± 3 µM and the “FruArg concentration in plasma” value ([5]; 30 min, average n = 3 ± SE) was 33 ± 9 µM. The “FruArg concentration in plasma” value ([5]; 60 min, average n = 3 ± SE) was 5 ± 2 µM and the “FruArg concentration in plasma” value ([5]; 180 min, plasma LOQ 1 μM) was “below the LOQ”.
In the case of `O=S(=O)(CC1CS1)c1ccc(Oc2ccccc2)cc1` (stereo not drawn) [SB-3CT], the “concentration in the brain tissue” value [6] is listed as 5.0 ± 0.8 pmol/mg.

Source: article PMC5088453 (ACS Omega, 2016)
